Measurements: ChEMBL document CHEMBL3112561, “Small molecule disruptors of the glucokinase-glucokinase regulatory protein interaction: 2. Leveraging structure-based drug design to identify analogues with improved pharmacokinetic profiles” (J Med Chem, 2014)
Calls of active or inactive are those of the source. The rule behind the calls is not given here.

Key:
[1] = Intrinsic clearance in rat liver microsomes at 1 uM after 30 mins in presence of NADPH; format: ADME; conditions: read-out: CLH
[2] = molecular target: T1, Glucokinase regulatory protein (Homo sapiens, UniProt Q14397); test: Inhibition of fluorescein-labeled human GK interaction with biotin-labeled human GKRP incubated for 20 mins prior to addition of fluorescein-labeled GK measured after 2 to 4 hrs by Alpha Screen assay
T1 sequence (Q14397 whole entry): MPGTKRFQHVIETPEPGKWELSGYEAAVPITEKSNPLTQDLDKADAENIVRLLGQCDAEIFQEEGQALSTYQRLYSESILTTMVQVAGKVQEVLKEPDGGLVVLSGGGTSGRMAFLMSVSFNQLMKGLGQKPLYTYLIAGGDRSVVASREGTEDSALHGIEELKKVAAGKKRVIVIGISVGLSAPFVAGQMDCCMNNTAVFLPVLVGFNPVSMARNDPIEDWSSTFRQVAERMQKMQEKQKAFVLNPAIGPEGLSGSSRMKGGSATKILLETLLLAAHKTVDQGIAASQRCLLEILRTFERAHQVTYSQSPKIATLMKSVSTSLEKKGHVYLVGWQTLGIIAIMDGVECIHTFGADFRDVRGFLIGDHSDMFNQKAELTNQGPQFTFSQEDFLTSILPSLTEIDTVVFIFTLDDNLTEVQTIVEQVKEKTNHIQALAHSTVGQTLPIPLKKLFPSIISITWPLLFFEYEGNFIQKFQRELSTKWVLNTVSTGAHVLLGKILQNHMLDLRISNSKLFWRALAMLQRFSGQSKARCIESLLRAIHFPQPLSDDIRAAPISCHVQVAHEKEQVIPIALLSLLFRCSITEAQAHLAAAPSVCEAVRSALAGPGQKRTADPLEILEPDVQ

[3] = Intrinsic clearance in human liver microsomes at 1 uM after 30 mins in presence of NADPH; format: ADME; conditions: read-out: CLH
[4] = molecular target: T2, Glucokinase regulatory protein (Mus musculus, UniProt Q91X44); test: Induction of GK translocation from nucleus to cytoplasm of mouse hepatocytes preincubated for 20 mins followed by glucose challenge measured after 40 mins by Hoechst 33342 staining-based assay; format: cell-based, Hepatocyte
T2 sequence (Q91X44 whole entry): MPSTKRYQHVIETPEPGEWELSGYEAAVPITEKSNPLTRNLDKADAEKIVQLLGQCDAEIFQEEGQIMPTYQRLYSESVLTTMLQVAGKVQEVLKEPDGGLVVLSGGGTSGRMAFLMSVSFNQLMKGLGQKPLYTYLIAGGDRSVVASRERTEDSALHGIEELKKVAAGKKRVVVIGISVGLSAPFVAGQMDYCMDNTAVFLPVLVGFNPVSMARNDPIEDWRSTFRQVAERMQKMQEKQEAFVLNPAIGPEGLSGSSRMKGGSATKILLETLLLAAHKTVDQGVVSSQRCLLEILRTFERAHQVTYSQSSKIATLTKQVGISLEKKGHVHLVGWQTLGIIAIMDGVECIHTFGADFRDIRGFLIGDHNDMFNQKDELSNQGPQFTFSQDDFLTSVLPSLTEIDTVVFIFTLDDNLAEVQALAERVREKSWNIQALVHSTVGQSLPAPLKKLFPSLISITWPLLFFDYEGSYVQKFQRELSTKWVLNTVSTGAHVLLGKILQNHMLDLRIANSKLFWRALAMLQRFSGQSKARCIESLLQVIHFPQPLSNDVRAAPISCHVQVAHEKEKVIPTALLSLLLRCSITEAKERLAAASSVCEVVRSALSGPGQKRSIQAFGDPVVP

[5] = tested on: Mus musculus; test: Antidiabetic activity in insulin-resistant db/db mouse assessed as reduction of fed blood glucose level at 50 mg/kg, po measured at 4 to 8 hrs; format: functional, organism-based; design: dose 50 mg/kg
Summary of the method: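 Fed db/db mice from 8–9 wk of age, acclimatized 1 wk; retro-orbital bleed at 8:00 AM, glucose by meter, randomized, only 300–500 mg/dL included. Oral gavage at 9:00 AM in 2% HPMC/1% Tween 80, pH 2.2 (MSA). Blood glucose at 4 and 8 h post-dose versus vehicle groups (n ≥ 7); ANCOVA.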

[6] = Mean residence time in rat at 10 mg/kg, po; format: ADME, organism-based; design: dose 10 mg/kg, route oral; conditions: in vivo
Summary of the method: (§1)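 Oral PK at 10 mg/kg in 1% Tween 80, 2% HPMC, 97% water, […]; mean residence time from plasma profile.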

[7] = Volume of distribution at steady state in rat at 2 mg/kg, iv; format: ADME, organism-based; design: dose 2 mg/kg, route intravenous; conditions: in vivo, read-out: Vdss
Summary of the method: (§2)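 Intravenous PK at 2 mg/kg in 100% DMSO; steady-state volume of distribution derived from plasma profile.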

[8] = Oral bioavailability in rat at 10 mg/kg; format: ADME, organism-based; conditions: in vivo
[9] = tested on: Liver microsome; test: Drug metabolism in human liver microsomes assessed as cleavage of sufonamide; format: ADME
[10] = tested on: Liver microsome; test: Drug metabolism in human liver microsomes assessed as oxidation of thiophene ring; format: ADME
[11] = tested on: Liver microsome; test: Drug metabolism in rat liver microsomes assessed as cleavage of sufonamide; format: ADME
[12] = tested on: Liver microsome; test: Drug metabolism in rat liver microsomes assessed as oxidation of thiophene ring; format: ADME
[13] = Clearance in rat at 2 mg/kg, iv; format: ADME, organism-based; design: dose 2 mg/kg, route intravenous; conditions: in vivo
[14] = tested on: Liver microsome; test: Drug metabolism in rat liver microsomes assessed as oxidative metabolite formation; format: ADME
[15] = Mean residence time in C57Bl6 mouse at 10 mg/kg, po; format: ADME, organism-based; design: dose 10 mg/kg, route oral; conditions: in vivo; summary of the method: as §1
[16] = tested on: Mus musculus; test: Antidiabetic activity in insulin-resistant db/db mouse assessed as reduction of fed blood glucose level at 30 mg/kg, po measured at 6 hrs relative to vehicle-treated control; format: functional; design: scale not given: the % may be the effect or the level left
[17] = tested on: Mus musculus; test: Unbound maximum concentration in C57Bl6 mouse at 10 mg/kg, po; format: ADME, organism-based; design: dose 10 mg/kg, route oral; conditions: in vivo
[18] = Oral bioavailability in C57Bl6 mouse at 10 mg/kg; format: ADME, organism-based; conditions: in vivo
[19] = Volume of distribution at steady state in C57Bl6 mouse at 2 mg/kg, iv; format: ADME, organism-based; design: dose 2 mg/kg, route intravenous; conditions: in vivo, read-out: Vdss; summary of the method: as §2
[20] = tested on: Mus musculus; test: Antidiabetic activity in insulin-resistant db/db mouse assessed as reduction of fed blood glucose level at 100 mg/kg, po measured at 6 hrs relative to vehicle-treated control; format: functional; design: scale not given: the % may be the effect or the level left
[21] = tested on: Mus musculus; test: Antidiabetic activity in insulin-resistant db/db mouse assessed as reduction of fed blood glucose level at 100 mg/kg, po measured at 8 hrs relative to vehicle-treated control; format: functional; design: scale not given: the % may be the effect or the level left

Row | microsomal CLint at 1 µM [1] [µL/min/mg] | IC50 [2] [µM] | microsomal CLint at 1 µM [3] [µL/min/mg] | EC50 [4] [µM] | Compound | other results
1 | 120 | 0.524 | 83 | > 12.5 | CC(O)(c1ccc(N2CCN(S(=O)(=O)c3cccs3)C[C@@H]2CN2CC3(COC3)C2)cc1)C(F)(F)F (mixture of isomers) | –
2 | 109 | 0.056 | < 14 | 2.93 | CCC#CC1CN(S(=O)(=O)c2ccc(N)nc2)CCN1c1ccc(C(O)(C(F)(F)F)C(F)(F)F)cc1 (racemic) | –
3 | > 399 | 0.007 | 451 | 0.82 | C[C@H]1COCCN1C[C@H]1CN(S(=O)(=O)c2cccs2)CCN1c1ccc(C(C)(O)C(F)(F)F)cc1 (mixture of isomers) | –
4 | 90 | 0.324 | – | > 12.5 | Nc1csc(S(=O)(=O)N2CCN(c3ccc(C(O)(C(F)(F)F)C(F)(F)F)cc3)CC2)c1 | –
5 | 237 | – | – | > 12.5 | Nc1ccccc1S(=O)(=O)N1CCN(c2ccc(C(O)(C(F)(F)F)C(F)(F)F)cc2)CC1 | –
6 | 349 | 0.439 | 280 | > 12.5 | CC(O)(c1ccc(N2CCN(S(=O)(=O)c3cccs3)C[C@@H]2CN2CCC(F)(F)CC2)cc1)C(F)(F)F (mixture of isomers) | –
7 | 128 | 0.252 | – | > 12.5 | Nc1ccc(S(=O)(=O)N2CCN(c3ccc(C(O)(C(F)(F)F)C(F)(F)F)cc3)CC2)s1 | –
8 | 150 | – | – | – | O=S(=O)(c1cccs1)N1CCN(c2ccc(C(O)(C(F)(F)F)C(F)(F)F)cc2)CC1 | –
9 | 50 | 0.343 | 92 | > 12.5 | CC(O)(c1ccc(N2CCN(S(=O)(=O)c3cccs3)C[C@@H]2CN2CCS(=O)(=O)CC2)cc1)C(F)(F)F (mixture of isomers) | –
10 | > 399 | 0.002 | 320 | 0.239 | CC(O)(c1ccc(N2CCN(S(=O)(=O)c3cccs3)C[C@@H]2CN2C3CCC2COC3)cc1)C(F)(F)F (mixture of isomers) | –
11 | 93 | 0.09 | 132 | > 12.5 | CC1CS(=O)(=O)CCN1C[C@H]1CN(S(=O)(=O)c2cccs2)CCN1c1ccc(C(C)(O)C(F)(F)F)cc1 (mixture of isomers) | –

Second part, the compound before the results:

Row | Compound | microsomal CLint at 1 µM [1] [µL/min/mg] | IC50 [2] [µM] | microsomal CLint at 1 µM [3] [µL/min/mg] | EC50 [4] [µM] | other results
12 | Nc1ncc(S(=O)(=O)N2CCN(c3ccc(C(O)(C(F)(F)F)C(F)(F)F)cc3)CC2)cn1 | < 14 | – | – | – | –
13 | Nc1ccc(S(=O)(=O)N2CCN(c3ccc(C(O)(C(F)(F)F)C(F)(F)F)cc3)C(C#CC3CC3)C2)cn1 (racemic) | 61 | 0.779 | 52 | > 12.5 | –
14 | CC(C)(C)C#CC1CN(S(=O)(=O)c2ccc(N)nc2)CCN1c1ccc(C(O)(C(F)(F)F)C(F)(F)F)cc1 (racemic) | 90 | 1.43 | < 14 | > 12.5 | –
15 | CS(=O)(=O)c1ccc([C@@H](CC2CCCC2)C(=O)Nc2nccs2)cc1 | – | – | – | – | Activity [5]: Active
16 | Nc1cccc(S(=O)(=O)N2CCN(c3ccc(C(O)(C(F)(F)F)C(F)(F)F)cc3)CC2)c1 | 59 | 0.645 | – | > 12.5 | –
17 | CC#C[C@H]1CN(S(=O)(=O)c2ccc(N)nc2)CCN1c1ccc([C@](C)(O)C(F)(F)F)cc1 | – | – | – | – | MRT [6]: 2.9 h; Vd [7]: 3.7 L/kg; bioavailability [8]: 57%
18 | CC(O)(c1ccc(N2CCN(S(=O)(=O)c3cccs3)C[C@@H]2CN2[C@H]3COC[C@H]2[C@@H](O)C3)cc1)C(F)(F)F (mixture of isomers) | 141 | 0.026 | 125 | 1.29 | –
19 | C[C@@](O)(c1ccc(N2CCN(S(=O)(=O)c3cccs3)C[C@@H]2CN2[C@@H]3COC[C@H]2[C@@H](O)C3)cc1)C(F)(F)F | 155 | 0.025 | 99 | 1.67 | –
20 | Nc1ccc(S(=O)(=O)N2CCN(c3ccc(C(O)(C(F)(F)F)C(F)(F)F)cc3)CC2)cc1 | 49 | 0.484 | – | > 12.5 | –
21 | C[C@](O)(c1ccc(N2CCN(S(=O)(=O)c3cccs3)C[C@@H]2CN2[C@@H]3COC[C@H]2[C@@H](O)C3)cc1)C(F)(F)F | 112 | 0.056 | 131 | > 12.5 | –
22 | C[C@@](O)(c1ccc(N2CCN(S(=O)(=O)c3cccs3)C[C@@H]2CN2[C@H]3COC[C@@H]2[C@H](O)C3)cc1)C(F)(F)F | 118 | 0.014 | 128 | 1.19 | Drug metabolism [9]: Active; Drug metabolism [10]: Active; Drug metabolism [11]: Active; Drug metabolism [12]: Active
23 | O=S(=O)(c1ccccc1)N1CCN(c2ccc(C(O)(C(F)(F)F)C(F)(F)F)cc2)CC1 | 94 | 1.01 | – | > 12.5 | –
24 | Nc1ccc(S(=O)(=O)N2CCN(c3ccc(C(O)(C(F)(F)F)C(F)(F)F)cc3)CC2)cn1 | < 14 | – | < 14 | > 12.5 | MRT [6]: 8.4 h; clearance [13]: 2 mL/min/kg; Vd [7]: 1.41 L/kg; bioavailability [8]: 71%; Drug metabolism [14]: Not Active
25 | Nc1cc(S(=O)(=O)N2CCN(c3ccc(C(O)(C(F)(F)F)C(F)(F)F)cc3)CC2)ccn1 | 27 | 8.63 | – | > 12.5 | –
26 | C[C@](O)(c1ccc(N2CCN(S(=O)(=O)c3cccs3)C[C@@H]2CN2[C@H]3COC[C@@H]2[C@H](O)C3)cc1)C(F)(F)F | 114 | 0.016 | 135 | 4.76 | –
27 | CC#C[C@H]1CN(S(=O)(=O)c2ccc(N)nc2)CCN1c1ccc(C(O)(C(F)(F)F)C(F)(F)F)cc1 | – | – | – | – | MRT [6]: 6.2 h; MRT [15]: 9.2 h; Activity [16]: 47%; fCmax [17]: 0.068 µM; Vd [7]: 3.6 L/kg; bioavailability [8]: 75%; bioavailability [18]: 40%; Vd [19]: 1.1 L/kg; Activity [20]: 60%; Activity [21]: 56%
28 | CC(O)(c1ccc(N2CCN(S(=O)(=O)c3cccs3)C[C@@H]2CN2[C@H]3COC[C@H]2[C@H](O)C3)cc1)C(F)(F)F (mixture of isomers) | 321 | 0.044 | 302 | 1.69 | –
